{"source": "BindingDB's records for doi:10.1021/jm00001a007", "about": "(Sandoz Pharma, 1995)", "key": {"D(1A) dopamine receptor": {"biological_target": "D(1A) dopamine receptor (Bos taurus, UniProt Q95136)", "sequence (Q95136 whole entry)": "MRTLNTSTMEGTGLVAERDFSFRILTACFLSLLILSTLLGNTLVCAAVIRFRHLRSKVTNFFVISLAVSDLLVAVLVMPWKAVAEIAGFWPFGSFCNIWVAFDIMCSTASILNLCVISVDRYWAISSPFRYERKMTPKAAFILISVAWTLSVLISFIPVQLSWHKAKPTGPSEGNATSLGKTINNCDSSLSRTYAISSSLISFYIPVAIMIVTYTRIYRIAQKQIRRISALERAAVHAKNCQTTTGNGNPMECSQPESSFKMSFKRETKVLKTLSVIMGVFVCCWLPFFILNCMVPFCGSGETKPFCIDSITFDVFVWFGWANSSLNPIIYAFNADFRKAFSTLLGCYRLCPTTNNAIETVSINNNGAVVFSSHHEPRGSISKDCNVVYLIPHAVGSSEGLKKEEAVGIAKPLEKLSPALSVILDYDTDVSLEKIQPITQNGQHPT", "assay": "Binding affinity towards Dopamine receptor D1 of calf striatal tissue using [3H]SCH-23390", "method_in_brief": "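Calf striatal membranes, [3H]SCH-23390. Nonspecific binding defined with 1 μM unlabeled SCH-23390. IC50 from displacement curves converted via Cheng–Prusoff to KD, expressed as pKD.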"}, "D(2) dopamine receptor": {"biological_target": "D(2) dopamine receptor (Bos taurus, UniProt P20288)", "sequence (P20288 whole entry)": "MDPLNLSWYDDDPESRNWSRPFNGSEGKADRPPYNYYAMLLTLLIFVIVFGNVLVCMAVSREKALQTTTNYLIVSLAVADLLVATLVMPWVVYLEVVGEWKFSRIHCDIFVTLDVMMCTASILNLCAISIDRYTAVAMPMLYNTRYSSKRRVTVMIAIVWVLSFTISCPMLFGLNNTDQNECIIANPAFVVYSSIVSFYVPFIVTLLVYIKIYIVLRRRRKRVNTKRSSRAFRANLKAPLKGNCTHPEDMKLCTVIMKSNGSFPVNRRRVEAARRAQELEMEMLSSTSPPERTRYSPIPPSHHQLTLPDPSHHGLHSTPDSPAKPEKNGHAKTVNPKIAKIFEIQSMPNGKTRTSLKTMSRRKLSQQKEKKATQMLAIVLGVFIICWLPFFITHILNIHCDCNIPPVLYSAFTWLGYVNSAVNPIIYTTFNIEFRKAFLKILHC", "assay": "Binding affinity towards Dopamine receptor D2 of calf striatal tissue using [3H]spiperone", "method_in_brief": "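Calf striatal membranes, [3H]spiperone. Cinanserin (0.5 μM) masked 5-HT2A sites; nonspecific binding defined with haloperidol (5 μM). Displacement IC50 converted to KD (Cheng–Prusoff), reported as pKD.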"}, "[1]": {"biological_target": "T1, Alpha-1A adrenergic receptor (Bos taurus, UniProt P18130)", "T1 sequence (P18130 whole entry)": "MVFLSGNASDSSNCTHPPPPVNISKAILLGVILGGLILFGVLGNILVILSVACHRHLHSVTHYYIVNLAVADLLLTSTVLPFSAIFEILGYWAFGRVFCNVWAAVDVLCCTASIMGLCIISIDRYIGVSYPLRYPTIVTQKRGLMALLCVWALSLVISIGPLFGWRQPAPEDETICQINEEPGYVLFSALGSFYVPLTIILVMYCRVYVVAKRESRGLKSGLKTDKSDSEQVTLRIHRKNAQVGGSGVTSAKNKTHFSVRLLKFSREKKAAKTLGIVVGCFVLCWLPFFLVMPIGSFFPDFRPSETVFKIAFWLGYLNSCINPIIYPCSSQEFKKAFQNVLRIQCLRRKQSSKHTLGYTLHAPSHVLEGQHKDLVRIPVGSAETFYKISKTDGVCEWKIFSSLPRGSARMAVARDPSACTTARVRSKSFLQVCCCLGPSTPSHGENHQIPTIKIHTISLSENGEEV", "assay": "Binding affinity towards Alpha-1 adrenergic receptor of calf brain cortex using [3H]prazosin", "method_in_brief": "(§1)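 Membranes from fresh calf brain cortex. Nonspecific binding defined with 10 μM phentolamine for α1 ([3H]prazosin) and with 1 μM unlabeled clonidine for α2 ([3H]clonidine). IC50 converted to KD (Cheng–Prusoff), given as pKD.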"}, "[2]": {"biological_target": "T2, Alpha-2A adrenergic receptor (Bos taurus, UniProt Q28838)", "T2 sequence (Q28838 whole entry)": "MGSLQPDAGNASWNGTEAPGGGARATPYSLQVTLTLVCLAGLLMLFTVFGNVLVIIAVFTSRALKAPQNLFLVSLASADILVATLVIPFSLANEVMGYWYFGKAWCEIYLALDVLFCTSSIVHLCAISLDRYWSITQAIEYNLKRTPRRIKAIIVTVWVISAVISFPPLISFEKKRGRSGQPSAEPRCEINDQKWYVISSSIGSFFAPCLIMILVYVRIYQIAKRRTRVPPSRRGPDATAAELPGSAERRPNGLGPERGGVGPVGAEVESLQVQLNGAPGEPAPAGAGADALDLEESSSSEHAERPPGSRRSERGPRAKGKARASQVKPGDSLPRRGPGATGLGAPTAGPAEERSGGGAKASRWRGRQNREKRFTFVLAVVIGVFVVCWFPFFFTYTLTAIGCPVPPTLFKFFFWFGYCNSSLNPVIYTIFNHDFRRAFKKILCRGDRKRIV", "assay": "Binding affinity towards Alpha-2 adrenergic receptor of calf brain cortex using [3H]clonidine", "method_in_brief": "as §1"}, "[3]": {"biological_target": "5-hydroxytryptamine 2A receptor", "assay": "Binding affinity towards 5-hydroxytryptamine 2A receptor in rat cortex preparations using [3H]ketanserin", "method_in_brief": "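5-HT2 sites: rat cortex for 2A ([3H]ketanserin), porcine choroid plexus for 2C ([3H]mesulergine). Nonspecific binding defined with 10 μM mianserin. Displacement-curve IC50 converted to KD via Cheng–Prusoff; expressed as pKD.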"}}, "note": "Where “and” joins values, the source holds several entries; their conditions need not be identical. Identical values can stand only once. Counter-ions that a name gives are not always drawn.", "data": [{"smiles": "CN1CC[C@@H]2CN3CCc4cccc(c43)[C@@H]2C1", "note": "[SDZ SER 082 FUMARATE]", "values": [{"measurement": "Kd", "setting": "D(1A) dopamine receptor", "value": "< 10000", "unit": "nM"}, {"measurement": "Kd", "setting": "D(2) dopamine receptor", "value": "< 10000", "unit": "nM"}, {"measurement": "Kd", "setting": "[1]", "value": "1000 nM and 999 nM"}, {"measurement": "Kd", "setting": "[2]", "value": "999 nM and 1000 nM"}, {"measurement": "Kd", "setting": "[3]", "value": 631, "unit": "nM"}]}]}
